Measurements published in ChEMBL document CHEMBL1764999, “In vitro characterization of human peptide transporter hPEPT1 interactions and passive permeation studies of short cationic antimicrobial peptides” (J Med Chem, 2011).
In brackets after ≈: the same amount, converted by molar mass. Square brackets hold non-standard residues; d marks the D form. Peptide text beside a SMILES is read from it. * marks the point of attachment. Phe(4-guanidino) = N=C(N)Nc1ccc(C[C@H](N)C(=O)O)cc1; Bip = N[C@@H](Cc1ccc(-c2ccccc2)cc1)C(=O)O; Dip = N[C@H](C(=O)O)C(c1ccccc1)c1ccccc1; NHBn = c1ccc(CN*)cc1

How the values were obtained:
[1] = Apparent permeability of the compound by PAMPA; assay type: ADME
Staphylococcus aureus [2] = assay: Antibacterial activity against methicillin-resistant Staphylococcus aureus by micro dilution method; assay type: functional
[3] = biological target: T1, Solute carrier family 15 member 1 (Homo sapiens) (UniProt P46059); assay: Inhibition of human PEPT1 expressed in Xenopus laevis oocytes assessed as effect on glycylsarcosine-induced transport-associated flux rate current at 0.25 to 1 mM at -60 mV membrane potential by two-electrode voltage clamp method; assay type: cell-based; details: Oocyte
T1 sequence (whole entry): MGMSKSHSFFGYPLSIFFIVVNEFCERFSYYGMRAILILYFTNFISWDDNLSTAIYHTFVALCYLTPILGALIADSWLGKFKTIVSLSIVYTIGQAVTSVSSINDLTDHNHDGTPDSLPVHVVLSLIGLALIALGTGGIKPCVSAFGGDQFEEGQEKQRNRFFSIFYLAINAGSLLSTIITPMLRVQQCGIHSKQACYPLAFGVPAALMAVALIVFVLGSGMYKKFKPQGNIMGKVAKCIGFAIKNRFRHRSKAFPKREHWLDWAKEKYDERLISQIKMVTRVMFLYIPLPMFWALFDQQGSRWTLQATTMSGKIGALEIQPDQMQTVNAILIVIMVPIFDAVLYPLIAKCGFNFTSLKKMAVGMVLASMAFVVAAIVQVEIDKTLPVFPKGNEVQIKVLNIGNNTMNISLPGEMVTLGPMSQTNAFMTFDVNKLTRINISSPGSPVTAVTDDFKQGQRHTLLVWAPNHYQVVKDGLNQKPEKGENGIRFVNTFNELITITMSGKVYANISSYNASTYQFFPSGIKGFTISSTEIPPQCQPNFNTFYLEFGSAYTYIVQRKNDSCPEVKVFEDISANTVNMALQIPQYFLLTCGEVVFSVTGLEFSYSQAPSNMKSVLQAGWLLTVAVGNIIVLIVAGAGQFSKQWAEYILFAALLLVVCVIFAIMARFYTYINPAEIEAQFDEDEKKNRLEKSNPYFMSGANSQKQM
In short: (§1)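 The hPEPT1 cRNA-injected oocytes were clamped at -60 mV in Barth's solution with HEPES replaced by MES (pH 6.5), at room temperature. Currents from 1 mM Gly-Sar were recorded with and without test peptide (0.25-1.0 mM) at steady state. Flux used a 3.80 mm² surface. Inhibition is residual current as % of the Gly-Sar current. IC50 was fitted from mean inhibitions by Michaelis-Menten.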

Staphylococcus aureus [4] = assay: Antibacterial activity against Staphylococcus aureus by micro dilution method; assay type: functional
[5] = biological target: T1, Solute carrier family 15 member 1 (Homo sapiens); assay: Inhibition of human PEPT1 expressed in Xenopus laevis oocytes assessed as Inhibition of glycylsarcosine-induced transport-associated current at 0.25 to 1 mM at -60 mV membrane potential by two-electrode voltage clamp method; assay type: cell-based; details: Oocyte; in short: as §1
Escherichia coli = assay: Antibacterial activity against Escherichia coli by micro dilution method; assay type: functional
[6] = biological target: T2, Solute carrier family 15 member 1 (Homo sapiens, UniProt P46059); assay: Inhibition of human PEPT1 expressed in Xenopus laevis oocytes assessed as inhibition of glycylsarcosine-induced transport-associated current at -60 mV membrane potential by two-electrode voltage clamp method; assay type: cell-based, Oocyte; in short: as §1
T2 sequence (P46059 whole entry): T1 sequence (whole entry)

[7] = biological target: T1, Solute carrier family 15 member 1 (Homo sapiens); assay: Activity of human PEPT1 expressed in Xenopus laevis oocytes assessed as induction of transport-associated flux rate current at 1 mM at -60 mV membrane potential by two-electrode voltage clamp method; assay type: cell-based; details: Oocyte
In short: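 Oocytes were collagenase-treated (2.5 mg/mL, 70 min) and injected with ~25 ng hPEPT1 cRNA, then held 3-5 days at 17 °C. Superfused at room temperature with MES-buffered Barth's, pH 6.5, clamped at -60 mV. Current is the difference with vs without test peptide, taken 20-30 s after application. Flux in pmol/(s cm²) assumes a 3.80 mm² oocyte surface. Mean of three oocytes.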

Activity [7] | Papp [1] | Compound | Papp ([1]; read-out: Papp) | MIC (Staphylococcus aureus [2]) | Activity [3] | MIC (Staphylococcus aureus [4]) | inhibition [5] | MIC (Escherichia coli) | IC50 [6]
– | – | COCCc1ccc(OCC(O)CNC(C)C)cc1 (stereo not given) [METOPROLOL] | 3.23 ×10⁻⁶ cm/s | – | – | – | – | – | –
– | – | N=C(N)NCCC[C@H](NC(=O)[C@H](Cc1ccc(-c2ccccc2)cc1)NC(=O)[C@@H](N)CCCNC(=N)N)C(N)=O (H-Arg-[Bip]-Arg-NH2) | 0.01 ×10⁻⁶ cm/s | 50 µg/mL (≈ 90.5 µM) | 56.7 pmol/(s.cm2) | 200 µg/mL (≈ 362 µM) | -3.3% | – | –
– | – | N=C(N)NCCC[C@H](NC(=O)[C@H](Cc1ccc(-c2ccccc2)cc1)NC(=O)[C@@H](N)CCCNC(=N)N)C(=O)NCc1ccccc1 (H-Arg-[Bip]-Arg-NHBn) | 0.01 ×10⁻⁶ cm/s | 5 µg/mL (≈ 7.78 µM) | – | 5 µg/mL (≈ 7.78 µM) | – | 100 µg/mL (≈ 156 µM) | –
– | – | CC(C)(C)c1cc(C(C)(C)C)c2[nH]c(C(C)(C)C)c(C[C@H](N)C(=O)N[C@@H](CCCNC(=N)N)C(N)=O)c2c1 | 0.43 ×10⁻⁶ cm/s | 15 µg/mL (≈ 28.4 µM) | 34.8 pmol/(s.cm2) | 15 µg/mL (≈ 28.4 µM) | 20.3% | > 150 µg/mL | 600 µM
1.2% | – | NC(N)=NCCC[C@H](NC(=O)[C@@H](N)Cc1c[nH]c2ccccc12)C(=O)NCc1ccccc1 (H-Trp-Arg-NHBn) | – | – | – | – | – | – | –
– | – | CC(C)(C)c1cc(C(C)(C)C)c2[nH]c(C(C)(C)C)c(C[C@H](N)C(=O)N[C@@H](CCCNC(=N)N)C(=O)NCCc3ccccc3)c2c1 | 5.27 ×10⁻⁶ cm/s | 2.5 µg/mL (≈ 3.96 µM) | – | 2.5 µg/mL (≈ 3.96 µM) | – | 10 µg/mL (≈ 15.8 µM) | –
– | – | N=C(N)NCCC[C@H](NC(=O)[C@@H](NC(=O)[C@@H](N)CCCNC(=N)N)C(c1ccccc1)c1ccccc1)C(=O)NCc1ccccc1 (H-Arg-[Dip]-Arg-NHBn) | 0.42 ×10⁻⁶ cm/s | 10 µg/mL (≈ 15.6 µM) | – | 25 µg/mL (≈ 38.9 µM) | – | > 150 µg/mL | –
– | – | CC(C)(C)NCC(O)c1cc(O)cc(O)c1 (stereo not given) [TERBUTALINE] | 0.4 ×10⁻⁶ cm/s | – | – | – | – | – | –
– | – | N=C(N)NCCC[C@H](NC(=O)[C@@H](N)CCCNC(=N)N)C(=O)N[C@@H](Cc1c[nH]c2ccccc12)C(=O)NCc1ccccc1 (H-Arg-Arg-Trp-NHBn) | 0.96 ×10⁻⁶ cm/s | 25 µg/mL (≈ 41.3 µM) | – | 75 µg/mL (≈ 124 µM) | – | > 150 µg/mL | –
– | – | N=C(N)NCCC[C@H](NC(=O)[C@@H](NC(=O)[C@@H](N)CCCNC(=N)N)C(c1ccccc1)c1ccccc1)C(N)=O (H-Arg-[Dip]-Arg-NH2) | 0.83 ×10⁻⁶ cm/s | > 150 µg/mL | – | 100 µg/mL (≈ 181 µM) | – | > 150 µg/mL | –
– | – | N=C(N)Nc1ccc(C[C@H](NC(=O)[C@H](Cc2ccc(-c3ccccc3)cc2)NC(=O)[C@@H](N)Cc2ccc(NC(=N)N)cc2)C(=O)NCc2ccccc2)cc1 (H-[Phe(4-guanidino)]-[Bip]-[Phe(4-guanidino)]-NHBn) | 0.9 ×10⁻⁶ cm/s | 5 µg/mL (≈ 6.77 µM) | – | < 2.5 µg/mL | – | 75 µg/mL (≈ 102 µM) | –
– | – | NCCCC[C@H](NC(=O)[C@H](Cc1ccc(-c2ccccc2)cc1)NC(=O)[C@@H](N)CCCCN)C(=O)NCc1ccccc1 (H-Lys-[Bip]-Lys-NHBn) | 0.26 ×10⁻⁶ cm/s | 25 µg/mL (≈ 42.6 µM) | – | 15 µg/mL (≈ 25.6 µM) | – | > 150 µg/mL | –
– | – | CC(C)(C)c1cc(C(C)(C)C)c2[nH]c(C(C)(C)C)c(C[C@H](NC(=O)[C@@H](N)CCCNC(=N)N)C(=O)N[C@@H](CCCNC(=N)N)C(=O)NCc3ccccc3)c2c1 | – | 2.5 µg/mL (≈ 3.23 µM) | – | 2.5 µg/mL (≈ 3.23 µM) | – | 7.5 µg/mL (≈ 9.69 µM) | –
– | – | N=C(N)NCCC[C@H](N)C(=O)N[C@@H](Cc1c[nH]c2ccccc12)C(=O)N[C@@H](Cc1ccc(NC(=N)N)cc1)C(=O)NCc1ccccc1 (H-Arg-Trp-[Phe(4-guanidino)]-NHBn) | 0.47 ×10⁻⁶ cm/s | 10 µg/mL (≈ 15.3 µM) | – | 50 µg/mL (≈ 76.5 µM) | – | > 150 µg/mL | –
– | – | N=C(N)NCCC[C@H](NC(=O)[C@H](Cc1ccccc1)NC(=O)[C@@H](N)CCCNC(=N)N)C(=O)NCc1ccccc1 (H-Arg-Phe-Arg-NHBn) | 2.31 ×10⁻⁶ cm/s | 75 µg/mL (≈ 132 µM) | – | 150 µg/mL (≈ 265 µM) | – | > 150 µg/mL | –
– | 0.03 ×10⁻⁶ cm/s | NS(=O)(=O)c1cc2c(cc1Cl)N=CNS2(=O)=O [CHLOROTHIAZIDE] | – | – | – | – | – | – | –
– | – | N=C(N)NCCC[C@H](N)C(=O)N[C@@H](Cc1ccc(NC(=N)N)cc1)C(=O)N[C@@H](Cc1c[nH]c2ccccc12)C(=O)NCc1ccccc1 (H-Arg-[Phe(4-guanidino)]-Trp-NHBn) | 0.38 ×10⁻⁶ cm/s | 15 µg/mL (≈ 22.9 µM) | – | 50 µg/mL (≈ 76.5 µM) | – | > 150 µg/mL | –
– | – | NCCCC[C@H](NC(=O)[C@H](Cc1ccc(-c2ccccc2)cc1)NC(=O)[C@@H](N)CCCCN)C(N)=O (H-Lys-[Bip]-Lys-NH2) | 0.06 ×10⁻⁶ cm/s | – | – | > 200 µg/mL | – | – | –
43.5% | – | N=C(N)NCCC[C@H](NC(=O)[C@@H](N)Cc1c[nH]c2ccccc12)C(=O)O (H-Trp-Arg-OH) | – | – | – | – | – | – | –
– | – | N=C(N)NCCC[C@H](NC(=O)[C@H](Cc1c[nH]c2ccccc12)NC(=O)[C@@H](N)CCCNC(=N)N)C(=O)NCc1ccccc1 (H-Arg-Trp-Arg-NHBn) | 0.77 ×10⁻⁶ cm/s | 25 µg/mL (≈ 41.3 µM) | 3.8 pmol/(s.cm2) | 75 µg/mL (≈ 124 µM) | 87.6% | > 150 µg/mL | –
– | – | COC(=O)[C@H](CCCN=C(N)N)NC(=O)[C@@H](N)Cc1ccc(-c2ccccc2)cc1 (H-[Bip]-Arg-OMe) | 1.06 ×10⁻⁶ cm/s | – | 57.2 pmol/(s.cm2) | 150 µg/mL (≈ 365 µM) | 10.4% | > 200 µg/mL | –
– | – | NC(=O)[C@H](CCCN=C(N)N)NC(=O)[C@H](Cc1c[nH]c2ccccc12)NC(=O)[C@@H](N)CCCN=C(N)N (H-Arg-Trp-Arg-NH2) | 2.37 ×10⁻⁶ cm/s | – | 61.8 pmol/(s.cm2) | > 200 µg/mL | 15.1% | > 200 µg/mL | 2700 µM
10.7% | – | N=C(N)NCCC[C@H](NC(=O)[C@@H](N)Cc1ccc(-c2ccccc2)cc1)C(=O)O (H-[Bip]-Arg-OH) | – | – | – | – | – | – | –
